These results are taken from ChEMBL document CHEMBL1126585, “Effect of N-methyl substitution of the peptide bonds in luteinizing hormone-releasing hormone agonists” (J Med Chem, 1993).

The nature of series [1]: Clearance in rat after iv dose (100 ug/kg). Format: ADME, organism-based. Particulars: in vivo, 0.1 mg/kg. The method, boiled down:
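Castrate male rats given 100 μg/kg iv bolus; blood sampled over 6 h with EDTA anticoagulant. Plasma levels by RIA with antibody recognizing C-terminal Leu-Arg-Pro-NHEt or Leu-Arg-Pro-GlyNH₂ (rabbit antisera C-402 with [125I-Tyr⁵]leuprolide tracer, or 5328W with [125I-Tyr⁵,DLys⁶]LHRH). AUC by trapezoidal rule; whole-body clearance = dose/AUC, mL/min per kg.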

Another series relates to chymotrypsin. As to the kind of experiment: Chymotrypsin degradation half-life was determined. The series is classed as ADME.
Series [2] is filed under the species Rattus norvegicus. As to the kind of experiment: Tested in vitro for LH release from cultured rat pituitary cells, activity is expressed as pD2 value. The series is classed as functional, Pituitary gland cell. The method, boiled down:
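Cultured rat pituitary cells; LH release measured across agonist concentrations; pD2 = negative log of agonist concentration giving 50% of maximal LH release.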

Series [3] is filed under the species Rattus norvegicus. As to the kind of experiment: Intestinal stability against rat jejunum sac, activity is expressed as T1/2. The series is classed as functional. The gist of the method:
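Rat jejunal sac in vitro; T1/2 taken as time, in min, for lumenal compound concentration to fall by 50%.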

Square brackets hold non-standard residues; d marks the D form. Peptide text beside a SMILES is read from it. pGlu = O=C1CC[C@@H](C(=O)O)N1 Some results are limits rather than exact numbers.

Compound `CCNC(=O)[C@@H]1CCCN1C(=O)[C@H](CCCN=C(N)N)NC(=O)C(CC(C)C)NC(=O)C(CC(C)C)NC(=O)[C@H](Cc1ccc(O)cc1)NC(=O)[C@H](CO)NC(=O)[C@H](Cc1c[nH]c2ccccc12)NC(=O)[C@H](Cc1c[nH]cn1)N(C)C(=O)[C@@H]1CCC(=O)N1` (stereo in doubt) [listing 1 of 3 here] yielded a clearance in series [1] of 7.16 mL/min/kg. The half-life in the series on chymotrypsin was 7 min.

In the series listed under Rattus norvegicus [2], `CC(C)C[C@H](NC(=O)[C@@H](Cc1ccc2ccccc2c1)NC(=O)[C@H](Cc1ccc(O)cc1)NC(=O)[C@H](CO)NC(=O)[C@H](Cc1cccc2ccccc12)N(C)C(=O)[C@H](Cc1c[nH]cn1)NC(=O)[C@@H]1CCC(=O)N1)C(=O)N[C@@H](CCCN=C(N)N)C(=O)N1CCC[C@H]1C(=O)NCC(N)=O` displayed a pD2 of 8.7.

`CCNC(=O)[C@@H]1CCCN1C(=O)[C@H](CCCNC(=N)N)NC(=O)[C@H](CC(C)C)N(C)C(=O)[C@@H](Cc1c[nH]c2ccccc12)NC(=O)[C@H](Cc1ccc(O)cc1)NC(=O)[C@H](CO)NC(=O)[C@H](Cc1c[nH]c2ccccc12)NC(=O)[C@H](Cc1c[nH]cn1)NC(=O)[C@@H]1CCC(=O)N1` [LUTRELIN] had a clearance in series [1] of 19.5 mL/min/kg. This compound also displayed a pD2 in the series listed under Rattus norvegicus [2] of 10.7.

`CCNC(=O)[C@@H]1CCCN1C(=O)[C@H](CCCN=C(N)N)NC(=O)[C@H](CC(C)C)NC(=O)[C@@H](Cc1c[nH]c2ccccc12)NC(=O)[C@H](Cc1ccc(O)cc1)NC(=O)[C@H](CO)NC(=O)[C@H](Cc1cccc2ccccc12)NC(=O)[C@H](Cc1c[nH]cn1)NC(=O)[C@@H]1CCC(=O)N1` displayed a pD2 in the series listed under Rattus norvegicus [2] of 11.49.

`CCNC(=O)[C@@H]1CCCN1C(=O)[C@H](CCCN=C(N)N)NC(=O)[C@H](CC(C)C)NC(=O)[C@@H](Cc1c[nH]c2ccccc12)NC(=O)[C@H](Cc1ccc(O)cc1)N(C)C(=O)[C@H](CO)NC(=O)[C@H](Cc1c[nH]c2ccccc12)NC(=O)[C@H](Cc1c[nH]cn1)NC(=O)[C@@H]1CCC(=O)N1`: in series [1], the clearance turned out to be 11.1 mL/min/kg. The pD2 in the series listed under Rattus norvegicus [2] is 10.55.

The compound `CCNC(=O)[C@@H]1CCCN1C(=O)[C@H](CCCN=C(N)N)NC(=O)[C@H](CC(C)C)NC(=O)[C@@H](CC(C)C)N(C)C(=O)[C@H](Cc1ccc(O)cc1)NC(=O)[C@H](CO)NC(=O)[C@H](Cc1c[nH]c2ccccc12)NC(=O)[C@H](Cc1c[nH]cn1)NC(=O)[C@@H]1CCC(=O)N1` had a pD2 in the series listed under Rattus norvegicus [2] of 9.61. In the series listed under Rattus norvegicus [3], this compound registered a T1/2 of 54 min.

In turn, `CCNC(=O)[C@@H]1CCCN1C(=O)[C@H](CCCNC(=N)N)NC(=O)[C@H](CC(C)C)NC(=O)[C@@H](Cc1c[nH]c2ccccc12)NC(=O)[C@H](Cc1ccc(O)cc1)NC(=O)[C@H](CO)NC(=O)[C@H](Cc1c[nH]c2ccccc12)NC(=O)[C@H](Cc1c[nH]cn1)NC(=O)[C@@H]1CCC(=O)N1` [DESLORELIN] registered a clearance in series [1] of 34.3 mL/min/kg. In the series filed under Rattus norvegicus [2], this compound had a pD2 of 11.33.

Turning to `CCNC(=O)[C@@H]1CCCN1C(=O)[C@H](CCCN=C(N)N)NC(=O)[C@H](CC(C)C)NC(=O)[C@@H](Cc1c[nH]c2ccccc12)NC(=O)[C@H](Cc1ccc(O)cc1)NC(=O)[C@H](CO)NC(=O)[C@H](Cc1cccc2ccccc12)N(C)C(=O)[C@H](Cc1c[nH]cn1)NC(=O)[C@@H]1CCC(=O)N1`, in series [1], the clearance worked out at 15.1 mL/min/kg. The compound further displayed a pD2 in the series listed under Rattus norvegicus [2] of 8.35.

In the series filed under Rattus norvegicus [2], `CC(C)C[C@H](NC(=O)[C@@H](Cc1ccc2ccccc2c1)NC(=O)[C@H](Cc1ccc(O)cc1)NC(=O)[C@H](CO)NC(=O)[C@H](Cc1cccc2ccccc12)NC(=O)[C@H](Cc1c[nH]cn1)NC(=O)[C@@H]1CCC(=O)N1)C(=O)N[C@@H](CCCN=C(N)N)C(=O)N1CCC[C@H]1C(=O)NCC(N)=O` showed a pD2 of 11.55.

`CC(C)C[C@H](NC(=O)[C@@H](Cc1ccc2ccccc2c1)N(C)C(=O)[C@H](Cc1ccc(O)cc1)NC(=O)[C@H](CO)NC(=O)[C@H](Cc1c[nH]c2ccccc12)NC(=O)[C@H](Cc1c[nH]cn1)NC(=O)[C@@H]1CCC(=O)N1)C(=O)N[C@@H](CCCN=C(N)N)C(=O)N1CCC[C@H]1C(=O)NCC(N)=O` registered a pD2 in the series filed under Rattus norvegicus [2] of 8.3.

`CCNC(=O)[C@@H]1CCCN1C(=O)[C@H](CCCN=C(N)N)NC(=O)[C@H](CC(C)C)NC(=O)[C@@H](CC(C)C)NC(=O)[C@H](Cc1ccc(O)cc1)N(C)C(=O)[C@H](CO)NC(=O)[C@H](Cc1c[nH]c2ccccc12)NC(=O)[C@H](Cc1cnc[nH]1)NC(=O)[C@@H]1CCC(=O)N1` had a clearance in series [1] of 8.2 mL/min/kg. For the same compound, the half-life in the series on chymotrypsin was more than 60 min.

`CCNC(=O)[C@@H]1CCCN1C(=O)[C@H](CCCN=C(N)N)NC(=O)[C@H](CC(C)C)NC(=O)[C@@H](Cc1c[nH]c2ccccc12)NC(=O)[C@H](Cc1ccc(O)cc1)NC(=O)[C@H](CO)N(C)C(=O)[C@H](Cc1c[nH]c2ccccc12)NC(=O)[C@H](Cc1c[nH]cn1)NC(=O)[C@@H]1CCC(=O)N1`: in the series listed under Rattus norvegicus [3], the T1/2 is 39.1 min.

In turn, `CCNC(=O)[C@@H]1CCCN1C(=O)[C@H](CCCN=C(N)N)NC(=O)[C@H](CC(C)C)NC(=O)[C@@H](Cc1c[nH]c2ccccc12)NC(=O)[C@H](Cc1ccc(O)cc1)NC(=O)[C@H](CO)N(C)C(=O)[C@H](Cc1c[nH]c2ccccc12)NC(=O)[C@H](Cc1cnc[nH]1)NC(=O)[C@@H]1CCC(=O)N1` had a clearance in series [1] of 19.9 mL/min/kg.

On to `CC(C)C[C@H](NC(=O)[C@@H](Cc1ccc2ccccc2c1)NC(=O)[C@H](Cc1ccc(O)cc1)NC(=O)[C@H](CO)NC(=O)[C@H](Cc1c[nH]c2ccccc12)NC(=O)[C@H](Cc1c[nH]cn1)N(C)C(=O)[C@@H]1CCC(=O)N1)C(=O)N[C@@H](CCCN=C(N)N)C(=O)N1CCC[C@H]1C(=O)NCC(N)=O`, for which the clearance in series [1] was 4.13 mL/min/kg. Besides, in the series filed under Rattus norvegicus [2], the pD2 is recorded as 8.18.

In turn, `CCNC(=O)[C@@H]1CCCN1C(=O)[C@H](CCCN=C(N)N)NC(=O)C(CC(C)C)NC(=O)C(CC(C)C)NC(=O)[C@H](Cc1ccc(O)cc1)NC(=O)[C@H](CO)NC(=O)[C@H](Cc1c[nH]c2ccccc12)NC(=O)[C@H](Cc1c[nH]cn1)N(C)C(=O)[C@@H]1CCC(=O)N1` (stereo in doubt) [listing 2 of 3 here] gave a pD2 in the series listed under Rattus norvegicus [2] of 8.22.

On to `CCNC(=O)[C@@H]1CCCN1C(=O)[C@H](CCCN=C(N)N)NC(=O)C(CC(C)C)NC(=O)C(CC(C)C)NC(=O)[C@H](Cc1ccc(O)cc1)NC(=O)[C@H](CO)NC(=O)[C@H](Cc1c[nH]c2ccccc12)NC(=O)[C@H](Cc1c[nH]cn1)N(C)C(=O)[C@@H]1CCC(=O)N1` (stereo in doubt) [listing 3 of 3 here], for which, in the series filed under Rattus norvegicus [3], the T1/2 came out at 48 min.

`CCNC(=O)[C@@H]1CCCN1C(=O)[C@H](CCCN=C(N)N)NC(=O)[C@H](CC(C)C)NC(=O)[C@@H](CC(C)C)N(C)C(=O)[C@H](Cc1ccc(O)cc1)NC(=O)[C@H](CO)NC(=O)[C@H](Cc1c[nH]c2ccccc12)NC(=O)[C@H](Cc1cnc[nH]1)NC(=O)[C@@H]1CCC(=O)N1` displayed a clearance in series [1] of 21 mL/min/kg. The compound also registered a half-life in the series with chymotrypsin of 1 min.

In series [1], `CCNC(=O)[C@@H]1CCCN1C(=O)[C@H](CCCN=C(N)N)NC(=O)[C@H](CC(C)C)NC(=O)[C@@H](CC(C)C)NC(=O)[C@H](Cc1ccc(O)cc1)NC(=O)[C@H](CO)NC(=O)[C@H](Cc1c[nH]c2ccccc12)NC(=O)[C@H](Cc1ccccc1)NC(=O)[C@@H]1CCC(=O)N1` ([pGlu]FWSY[dL]LRP-NHEt) came in with a clearance of 25.4 mL/min/kg. Besides, in the series listed under Rattus norvegicus [3], the T1/2 was 2.2 min.

Regarding `CC(C)C[C@H](NC(=O)[C@@H](Cc1ccc2ccccc2c1)NC(=O)[C@H](Cc1ccc(O)cc1)NC(=O)[C@H](CO)NC(=O)[C@H](Cc1c[nH]c2ccccc12)NC(=O)[C@H](Cc1c[nH]cn1)NC(=O)[C@@H]1CCC(=O)N1)C(=O)N[C@@H](CCCN=C(N)N)C(=O)N1CCC[C@H]1C(=O)N(C)CC(N)=O`, the clearance in series [1] came out at 3.55 mL/min/kg. In the series filed under Rattus norvegicus [2], this compound came in with a pD2 of 11.87.

Compound `CC(C)C[C@H](NC(=O)[C@@H](Cc1c[nH]c2ccccc12)NC(=O)[C@H](Cc1ccc(O)cc1)NC(=O)[C@H](CO)NC(=O)[C@H](Cc1c[nH]c2ccccc12)NC(=O)[C@H](Cc1c[nH]cn1)NC(=O)[C@@H]1CCC(=O)N1)C(=O)N[C@@H](CCCN=C(N)N)C(=O)N1CCC[C@H]1C(=O)N(C)CC(N)=O` had a clearance in series [1] of 4.32 mL/min/kg. Further, in the series filed under Rattus norvegicus [2], the pD2 came to 10.05.

In series [1], `CCNC(=O)[C@@H]1CCCN1C(=O)[C@H](CCCN=C(N)N)NC(=O)[C@H](CC(C)C)NC(=O)[C@@H](Cc1c[nH]c2ccccc12)NC(=O)[C@H](Cc1ccc(O)cc1)NC(=O)[C@H](CO)NC(=O)[C@H](Cc1c[nH]c2ccccc12)NC(=O)[C@H](Cc1ccccc1)NC(=O)[C@@H]1CCC(=O)N1` ([pGlu]FWSY[dW]LRP-NHEt) had a clearance of 28.8 mL/min/kg. Further, in the series filed under Rattus norvegicus [3], the T1/2 stood at 10.8 min.

`CCNC(=O)[C@@H]1CCCN1C(=O)[C@H](CCCN=C(N)N)NC(=O)[C@H](CC(C)C)NC(=O)[C@@H](CC(C)C)NC(=O)[C@H](Cc1ccc(O)cc1)N(C)C(=O)[C@H](CO)NC(=O)[C@H](Cc1c[nH]c2ccccc12)NC(=O)[C@H](Cc1c[nH]cn1)NC(=O)[C@@H]1CCC(=O)N1` came in with a T1/2 in the series filed under Rattus norvegicus [3] of 42 min.

Turning to `CC(C)C[C@H](NC(=O)[C@@H](Cc1ccc2ccccc2c1)NC(=O)[C@H](Cc1ccc(O)cc1)NC(=O)[C@H](CO)NC(=O)[C@H](Cc1c[nH]c2ccccc12)NC(=O)[C@H](Cc1ccccc1)NC(=O)[C@@H]1CCC(=O)N1)C(=O)N[C@@H](CCCN=C(N)N)C(=O)N1CCC[C@H]1C(=O)NCC(N)=O`, the pD2 in the series filed under Rattus norvegicus [2] was 10.23.

In turn, `CC(C)C[C@@H](C(=O)N[C@@H](CCCN=C(N)N)C(=O)N1CCC[C@H]1C(=O)NCC(N)=O)N(C)C(=O)[C@@H](Cc1ccc2ccccc2c1)NC(=O)[C@H](Cc1ccc(O)cc1)NC(=O)[C@H](CO)NC(=O)[C@H](Cc1c[nH]c2ccccc12)NC(=O)[C@H](Cc1c[nH]cn1)NC(=O)[C@@H]1CCC(=O)N1` displayed a pD2 in the series listed under Rattus norvegicus [2] of 12.35.

Regarding `CCNC(=O)[C@@H]1CCCN1C(=O)[C@H](CCCN=C(N)N)N(C)C(=O)[C@H](CC(C)C)NC(=O)[C@@H](Cc1c[nH]c2ccccc12)NC(=O)[C@H](Cc1ccc(O)cc1)NC(=O)[C@H](CO)NC(=O)[C@H](Cc1c[nH]c2ccccc12)NC(=O)[C@H](Cc1c[nH]cn1)NC(=O)[C@@H]1CCC(=O)N1`, the clearance in series [1] turned out to be 25 mL/min/kg. In the series filed under Rattus norvegicus [2], this compound displayed a pD2 of 9.35.

As a reminder, the clearance is the volume of plasma or blood freed of the substance per unit of time. For orientation: half-life means the time in which the quantity being followed falls by half.
